# Read-outs that look alike come from different tables or passages of the source.
# Experiments:
# [1] = format: in vivo, human; settings: for AUC(0-inf) / AUC(0-t) / Cmax / Tmax / Vd/F / half-life: both, human, plasma, po; for CL/F: healthy subjects, mean (% CV)
# Summary of the method: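 Healthy subjects given a single oral dose; plasma parameters derived by non-compartmental analysis of pooled phase I data. Reported as mean and % coefficient of variation, except Tmax as median (minimum–maximum). AUC taken both to infinity and to the last quantifiable concentration. CL/F is total clearance, and Vz/F is the terminal-phase apparent volume after extravascular dosing.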
# [2] = format: in vivo, human; settings: for AUC(0-t) / Tmax / Vd/F / half-life: both, human, plasma, oral; for AI (accumulation index = AUC(0–tau) at steady state/AUC(0–24) day 1) / CL/F / C max: healthy subjects, mean (% CV); for C max: steady state
# Distribution coefficient = format: physicochemical; settings: data on file
# [3] = Mass balance, single oral dose of 50 mg 14C-labeled vortioxetine; format: in vivo, human; settings: single oral dose 50 mg 14C-labeled; data on file
# [4] = Effect of sex, age and race/ethnicity on pharmacokinetics; format: in vivo, human
# CYP2C19 = CYP2C19 (Homo sapiens, UniProt P33261); experiment: In-vitro CYP inhibition in pooled human liver microsomes; format: in vitro ADME
# CYP2C9 = CYP2C9 (Homo sapiens, UniProt P11712); experiment: as above; format: in vitro ADME
# [5] = cited from earlier work
# [6] = cited from earlier work; remark: listed apart in the source
# plasma protein = settings: healthy volunteers and hepatic or renal impairment; cited from earlier work
# [7] = cited from earlier work; remark: listed apart in the source
# [8] = cited from earlier work; remark: listed apart in the source
# [9] = cited from earlier work; remark: listed apart in the source
# [10] = cited from earlier work; remark: listed apart in the source
# [11] = 10 or 40 mg once daily; ICH E14 definitions; cited from earlier work
# [12] = once-daily 10 mg; 21 young individuals; cited from earlier work
# [13] = cited from earlier work; remark: listed apart in the source
# 5-HT1B receptor = settings: in vitro; cited from earlier work
# 5-HT transporter (SERT) = settings: in vitro; cited from earlier work
# [14] = cited from earlier work; remark: listed apart in the source
# [15] = multiple doses of 2.5, 5, and 20 mg, male, data on file
# [16] = pooled human liver microsomes, CYP isozyme-specific probe substrates, data on file
# [17] = simulation, 20 mg at steady state
# [18] = 10 mg daily for 14 days (Fig. 2)
# [19] = single dose 10 mg, 65–85 vs 18–45 years
# [20] = single dose, 24 male vs 24 female
# [21] = bupropion 150 mg twice daily with vortioxetine 10 mg once daily
# [22] = fluconazole 200 mg once daily with vortioxetine 10 mg
# [23] = ketoconazole 400 mg once daily with vortioxetine 10 mg
# [24] = rifampin 600 mg daily with vortioxetine 20 mg
# Sequence of CYP2C19 (P33261 whole entry): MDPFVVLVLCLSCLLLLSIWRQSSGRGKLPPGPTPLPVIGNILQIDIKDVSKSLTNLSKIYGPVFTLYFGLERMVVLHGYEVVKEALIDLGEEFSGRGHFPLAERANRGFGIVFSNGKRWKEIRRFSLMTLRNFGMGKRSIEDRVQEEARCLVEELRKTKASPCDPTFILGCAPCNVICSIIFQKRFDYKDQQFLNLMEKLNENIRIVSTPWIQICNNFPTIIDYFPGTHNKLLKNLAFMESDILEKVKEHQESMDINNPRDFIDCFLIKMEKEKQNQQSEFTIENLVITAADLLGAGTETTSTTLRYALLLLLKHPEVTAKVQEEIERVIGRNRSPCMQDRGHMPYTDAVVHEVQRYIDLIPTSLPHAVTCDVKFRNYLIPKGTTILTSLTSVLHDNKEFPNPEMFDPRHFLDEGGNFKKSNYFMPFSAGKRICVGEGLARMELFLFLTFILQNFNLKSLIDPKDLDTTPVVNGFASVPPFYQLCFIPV
# Sequence of CYP2C9 (P11712 whole entry): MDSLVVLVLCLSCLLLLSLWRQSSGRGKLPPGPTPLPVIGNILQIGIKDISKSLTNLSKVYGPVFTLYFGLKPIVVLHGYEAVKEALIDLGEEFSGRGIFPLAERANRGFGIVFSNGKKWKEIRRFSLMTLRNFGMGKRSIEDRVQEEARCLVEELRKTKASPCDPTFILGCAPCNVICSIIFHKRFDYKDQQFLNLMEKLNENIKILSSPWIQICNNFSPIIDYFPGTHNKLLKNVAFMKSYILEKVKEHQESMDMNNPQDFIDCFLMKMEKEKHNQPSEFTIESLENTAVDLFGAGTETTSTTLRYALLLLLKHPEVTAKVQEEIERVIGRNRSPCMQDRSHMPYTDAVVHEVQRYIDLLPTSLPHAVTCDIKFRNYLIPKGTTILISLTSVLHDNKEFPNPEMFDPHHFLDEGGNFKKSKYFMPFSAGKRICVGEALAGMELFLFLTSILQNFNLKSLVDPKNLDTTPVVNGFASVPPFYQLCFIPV
smiles,measurement,setting,value
"Br.Cc1ccc(Sc2ccccc2N2CCNCC2)c(C)c1 [vortioxetine, 1-[2-(2,4-dimethyl-phenylsulfanyl)-phenyl]-piperazine, hydrobromide]",time to reach maximum observed plasma concentration,"[1]; after single or multiple dosing (Tables 1, 2)",7 to 11 h
same,AUC(0-inf),[1]; 5 mg,188 ng·h/mL
same,AUC(0-t),[1]; 5 mg,157 ng·h/mL
same,Cmax,[1]; 5 mg,1.87 ng/mL
same,Tmax,[1]; 5 mg,11 h
same,Vd/F,[1]; 5 mg,2740 L
same,half-life,[1]; 5 mg,69.4 h
same,AUC(0-inf),[1]; 10 mg,273 ng·h/mL
same,AUC(0-t),[1]; 10 mg,255 ng·h/mL
same,Cmax,[1]; 10 mg,4.6 ng/mL
same,Tmax,[1]; 10 mg,8 h
same,Vd/F,[1]; 10 mg,2770 L
same,half-life,[1]; 10 mg,60.6 h
same,AUC(0-inf),[1]; 20 mg,646 ng·h/mL
same,AUC(0-t),[1]; 20 mg,561 ng·h/mL
same,Cmax,[1]; 20 mg,8.11 ng/mL
same,Tmax,[1]; 20 mg,10 h
same,Vd/F,[1]; 20 mg,3290 L
same,half-life,[1]; 20 mg,64.3 h
same,estimated total clearance (CL/F),"[1]; oral, single or multiple doses (Tables 1, 2)",30 to 41 L/h
same,CL/F,[1]; single oral dose 5 mg,29.62 (35) L/h
same,CL/F,[1]; single oral dose 10 mg,40.52 (40) L/h
same,CL/F,[1]; single oral dose 20 mg,41.47 (60) L/h
same,AUC(0-t),[2]; 5 mg,175 ng·h/mL
same,Tmax,[2]; 5 mg,7 h
same,Vd/F,[2]; 5 mg,2500 L
same,half-life,[2]; 5 mg,60 h
same,AUC(0-t),[2]; 10 mg,344 ng·h/mL
same,Tmax,[2]; 10 mg,8 h
same,Vd/F,[2]; 10 mg,3290 L
same,half-life,[2]; 10 mg,58.8 h
same,AUC(0-t),[2]; 20 mg,646 ng·h/mL
same,Tmax,[2]; 20 mg,8 h
same,Vd/F,[2]; 20 mg,3370 L
same,half-life,[2]; 20 mg,64.2 h
same,AI (accumulation index = AUC(0–tau) at steady state/AUC(0–24) day 1),[2]; multiple doses 5 mg,5.17 (27)
same,CL/F,[2]; multiple doses 5 mg,32.96 (33) L/h
same,C max,[2]; multiple doses 5 mg,8.69 (42) ng/mL
same,AI (accumulation index = AUC(0–tau) at steady state/AUC(0–24) day 1),[2]; multiple doses 10 mg,4.87 (34)
same,CL/F,[2]; multiple doses 10 mg,38.27 (60) L/h
same,C max,[2]; multiple doses 10 mg,17.92 (44) ng/mL
same,AI (accumulation index = AUC(0–tau) at steady state/AUC(0–24) day 1),[2]; multiple doses 20 mg,5.68 (38)
same,CL/F,[2]; multiple doses 20 mg,40.11 (47) L/h
same,C max,[2]; multiple doses 20 mg,33.03 (38) ng/mL
same,accumulation index (AUC(0–24) ratio steady state / single dose),[2]; multiple doses of 5–20 mg (Table 2),5–6
same,distribution coefficient (octanol/water),"Distribution coefficient; pH 3, 25 °C",2.2
same,distribution coefficient (octanol/water),"Distribution coefficient; pH 11, 25 °C",4.7
same,red blood cell distribution,[3],negligible
same,AUC(0–24) higher in elderly than young subjects,[4]; multiple 10-mg doses (Fig. 2),27%
same,C max higher in elderly than young subjects,[4]; multiple 10-mg doses (Fig. 2),23%
same,AUC(0–24) higher in female than male subjects,[4]; multiple doses (Fig. 2),27%
same,C max higher in female than male subjects,[4]; multiple doses (Fig. 2),24%
same,AUC(0–24) higher in Japanese than white participants,[4]; [15],8%
same,C max higher in Japanese than white participants,[4]; [15],9%
same,ratio of maximum plasma concentration of inhibitor (I) and Ki,"CYP2C19; CYP2C19, much smaller than",smaller than 0.1
same,inhibitory effect on CYP2C19,CYP2C19; [16],inhibitory effect
same,ratio of maximum plasma concentration of inhibitor (I) and Ki,"CYP2C9; CYP2C9, much smaller than",smaller than 0.1
same,inhibitory effect on CYP2C9,CYP2C9; [16],inhibitory effect
same,estimated CL/F,[5]; CYP2D6 EMs,34.1 L/h
same,estimated CL/F,[5]; CYP2D6 IMs,26.6 L/h
same,estimated CL/F,[5]; CYP2D6 PMs,18.1 L/h
same,estimated CL/F,[5]; CYP2D6 UMs,52.9 L/h
same,"oral clearance, CYP2C19 EMs relative to PMs",[5],1.4 times
same,"oral clearance, CYP2D6 EMs higher than PMs",[5],approximately two-fold
same,exposure in CYP2D6 PMs relative to CYP2D6 EMs,[5]; expected,twice as high
same,population mean AUC lower in CYP2D6 UMs than EMs,[5]; expected,35.5%
same,estimated minimal lag time,[5]; oral,0.781 h
same,mean oral clearance,[5]; phase I population-PK analysis,33 L/h
same,"AUC(0–24) higher, 75-year-old vs 40-year-old",[5]; [17],40%
same,"AUC(0–24) lower, 18-year-old vs 40-year-old",[5]; [17],15%
same,"C max higher, 75-year-old vs 40-year-old",[5]; [17],38%
same,"C max lower, 18-year-old vs 40-year-old",[5]; [17],14%
same,"C max and AUC(0–24) higher, 155 cm vs 175 cm person","[5]; simulation, 20 mg",5%
same,"C max and AUC(0–24) lower, 187 cm vs 175 cm person","[5]; simulation, 20 mg",4%
same,effect of food (high-fat meal) on PK parameters,[6]; fed vs fasting,No food effect
same,90% CIs for AUC(0–t) or AUC(0–inf) and C max ratios (fed to fasting),"[6]; high-fat meal, within bioequivalence range",80–125%
same,bound to plasma protein,plasma protein,Approximately 99%
same,unbound drug,plasma protein,1%
same,"hepatic clearance, contribution to CL/F",[7],99%
same,"renal clearance of parent drug, contribution to CL/F",[7],< 1%
same,AUC(0–24) higher in black than white volunteers,[8]; [18],25%
same,C max higher in black than white volunteers,[8]; [18],33%
same,AUC(0–t) higher in elderly than young subjects,[8]; [19],4%
same,C max lower in elderly than young subjects,[8]; [19],11%
same,AUC(0–t) higher in female than male subjects,[8]; [20],18%
same,C max higher in female than male subjects,[8]; [20],16%
same,"plasma protein binding, renally compromised vs healthy controls",[9],no difference
same,C max lower than healthy controls,"[9]; end-stage renal disease, single dose 10 mg (Fig. 2)",27%
same,"predicted exposure, difference from healthy control group",[9]; linear regression on creatinine clearance,≤ 30%
same,AUC(0–t) higher than healthy controls,"[9]; mild renal impairment, single dose 10 mg",9%
same,C max difference from healthy controls,"[9]; mild, moderate, or severe renal impairment, single dose 10 mg",≤ 11%
same,AUC(0–t) higher than healthy controls,"[9]; moderate renal impairment, single dose 10 mg",16%
same,AUC(0–t) higher than healthy controls,"[9]; severe renal impairment, single dose 10 mg",11%
same,AUC(0–24) increase of vortioxetine,[10]; [21],2.3 fold
same,C max increase of vortioxetine,[10]; [21],2.1 fold
same,AUC(0–t) and C max of vortioxetine with a Pgp inhibitor,[10]; co-administered with ketoconazole,marginally increased
same,effect on exposure to vortioxetine,[10]; co-administration of aspirin,no effect
same,effect on exposure to vortioxetine,[10]; co-administration of ethanol,no effect
same,effect on exposure to vortioxetine,[10]; co-administration of omeprazole,no effect
same,AUC(0–t) increase of vortioxetine,[10]; [22],46%
same,C max increase of vortioxetine,[10]; [22],15%
same,AUC(0–t) increase of vortioxetine,[10]; [23],30%
same,C max increase of vortioxetine,[10]; [23],26%
same,AUC(0–t) decrease of vortioxetine,[10]; [24],72%
same,C max decrease of vortioxetine,[10]; [24],51%
same,effect on cardiac repolarization,[11],unlikely to affect cardiac repolarization
same,"impairment of driving, cognitive function, or psychomotor skills",[12],not to impair
same,"arachidonic acid-, adenosine diphosphate-, or collagen-induced platelet aggregation",[13]; vortioxetine 10 mg added to aspirin 150 mg,did not change
same,International Normalized Ratio or prothrombin times between groups,"[13]; vortioxetine 10 mg with stable warfarin doses (1–10 mg), day 14",no difference
same,action at 5-HT1B receptor,5-HT1B receptor,partial agonist
same,action at 5-HT transporter (SERT),5-HT transporter (SERT),inhibitor
same,tolerability regardless of degree of renal or hepatic impairment,[14],well tolerated
same,tolerability of combination,[14]; [24],well tolerated

# Source: PMC5973995 (Clinical Pharmacokinetics, 2017)
